Screening results deposited in PubChem BioAssay by Sanford-Burnham Center for Chemical Genomics.
SENP8 block-1 – SENP8 protease inhibitors, primary screen, biochemical, luminescence; 330,000 tested, 1.2% active; inhibition, % at 10 µM; purified SENP8, Z-RLRGG-aminoluciferin cleavage; AID 2540, 2010; in the data active = inhibition above about 50%
SENP1 inh – human SENP1 catalytic domain inhibitors, primary screen, biochemical, FRET, uHTS; Sentrin-specific protease 1 (Homo sapiens), Q9P0U3; recombinant SENP1 catalytic domain, CyPet-SUMO1-YPet FRET cleavage; 360,000 tested, 0.21% active; inhibition, % at 10 µM;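 active = inhibition at least 30% at 10 µM, raw YFP signal under a set limit, fluorescence ratio 0.5 to 1.5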;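 also: 0% = enzyme with DMSO and 100% = no enzyme wells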
Target sequence (Q9P0U3 419-644 limits assumed): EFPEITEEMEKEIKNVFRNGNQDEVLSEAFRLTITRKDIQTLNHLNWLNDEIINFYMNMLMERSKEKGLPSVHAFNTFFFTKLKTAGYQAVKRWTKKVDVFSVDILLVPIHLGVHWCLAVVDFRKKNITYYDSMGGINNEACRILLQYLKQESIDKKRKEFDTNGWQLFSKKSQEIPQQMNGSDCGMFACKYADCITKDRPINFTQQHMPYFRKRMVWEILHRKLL
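Test system: human SENP1 catalytic domain; medium: Tris pH 8 buffer plus EDTA, NaCl, BME, BSA, NP40, catalase; incubation: 50 min reaction at room temperature; technique: FRET, CFP and YFP emission; controls: no-enzyme low control and enzyme-plus-DMSO high control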
SENP7 inh – SENP7 protease inhibitors, primary screen, biochemical, luminescence, uHTS; recombinant SENP7, Z-RLRGG-aminoluciferin luminescence, 40 min; inhibition, % at 5 µM; 330,000 tested, 1.5% active;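 active = inhibition above about 50% at the single test dose, limit read from the data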;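 also: plate controls were DMSO with enzyme for no effect and no enzyme buffer wells for full effect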
SENP6 inh – SENP6 protease inhibitors, primary screen, biochemical, luminescence, uHTS. AID 2599, 2010. Recombinant SENP6 catalytic domain, aminoluciferin luminescence. 330,000 tested, 1.8% active. Sentrin-specific protease 6 (Homo sapiens), Q9GZR1. inhibition, % at 10 µM;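 active = inhibition above about 50% at the single tested dose, limit read from the data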;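 also: plate controls were DMSO wells with enzyme for no effect and DMSO wells lacking enzyme for full effect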
SENP8 block-2 – human SENP8 protease inhibitors, primary screen, biochemical, fluorescence, Nedd8 protein substrate, uHTS | Sentrin-specific protease 8 (Homo sapiens), Q96LD8 | recombinant SENP8 | inhibition, % at 20 µM | 360,000 tested, 0.64% active; in the data active = inhibition mostly above about 40%, no sharp cut-off; inactive = mostly below about 27%
SENP8 confirm – SENP8 protease inhibitors, retest, confirmation, biochemical, luminescence, single concentration; shares compounds with SENP7 inh; Recombinant SENP8, Z-RLRGG-aminoluciferin luminescence, 60 min; inhibition, % at 12.5 µM; 6,200 tested, 40% active;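 active = mean inhibition across replicates above about 50%, limit read from the data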
SENP6 conf – SENP6 protease inhibitors, confirmation, biochemical, luminescence, single concentration; shares compounds with SENP7 inh; recombinant SENP6, Z-RLRGG-aminoluciferin luminescence; inhibition, % at 12.5 µM; 6,200 tested, 58% active
SENP7 conf – SENP7 protease inhibitors, retest, confirmation, biochemical, luminescence, single concentration; shares compounds with SENP7 inh; AID 488917, 2010; inhibition, % at 12.5 µM; recombinant SENP7, Z-RLRGG-aminoluciferin luminescence, 40 min; 6,200 tested, 69% active
Casp3 SENP sel – caspase-3 protease inhibitors, confirmation, selectivity assay for SENP inhibitor project, biochemical, single concentration; shares compounds with SENP7 inh; purified caspase-3, Z-DEVD-aminoluciferin luminescence, 60 min; inhibition, % at 12.5 µM; 6,200 tested, 60% active;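 active = mean inhibition above about 50%, limit read from the data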;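 also: plate controls were enzyme with DMSO for no effect and wells without caspase-3 for full effect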
Target sequence (P42574 28-227 limits assumed): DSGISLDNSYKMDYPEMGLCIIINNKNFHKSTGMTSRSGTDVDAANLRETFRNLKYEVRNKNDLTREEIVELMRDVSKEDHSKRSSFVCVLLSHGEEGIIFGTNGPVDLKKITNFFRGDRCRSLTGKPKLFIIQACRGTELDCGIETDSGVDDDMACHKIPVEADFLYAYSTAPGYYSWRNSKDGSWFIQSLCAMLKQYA
SENP luc ctr – luminescence interference (SENP counter-screen); Pre-incubated SENP8/Z-RLRGG-aminoluciferin, luciferase luminescence interference; inhibition, % at 12.5 µM; 6,200 tested, 39% active; AID 488919; shares compounds with SENP7 inh;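 active = mean inhibition above about 50% when retested at one dose, limit read from the data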;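 also: plate controls were DMSO wells with completed reaction for no effect and substrate without enzyme for full effect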
An asterisk follows results filed as active; · = not tested or not shown. Most compounds without a hit are left out; they make up all but 2.5% or so of the library.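 The calls were made as follows, unless noted: active = mean inhibition above about 50% in the one-dose retest (limit read from the data); inactive = the rest.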

SMILES	SENP8 block-1	SENP1 inh	SENP7 inh	SENP6 inh	SENP8 block-2	SENP8 confirm	SENP6 conf	SENP7 conf	Casp3 SENP sel	SENP luc ctr
O=Cc1ccc(OCc2nnsc2Cl)cc1	-8.6	1.3	-5.6	-2.9	12.2	·	·	·	·	·
CCn1c(O)c(C=Nc2ccccc2)sc1=S	68.8*	·	69.7*	80.8*	·	44.3	50.9*	95.5*	60.9*	11.2
O=C(CSc1nc(-c2ccccc2)ns1)N1CCOCC1	-5.0	-0.4	-0.7	-20.4	10.3	·	·	·	·	·
Cc1c(C(=O)N2CCC(C)CC2)oc2ccc(S(=O)(=O)N3CCC4(CC3)OCCO4)cc12	3.4	1.2	75.1*	5.7	7.6	6.0	7.8	6.6	2.8	1.7
Cc1cccc(NC(=O)CN2C(=O)S/C(=C\c3ccc(O)c([N+](=O)[O-])c3)C2=O)c1	27.0	3.0	-2.9	50.6*	26.4	13.2	4.2	17.3	23.5	15.0
Cc1ccc(N=Nc2ccc(O)c3ncccc23)cc1C	-0.1	-1.6	-20.1	-20.3	26.2	·	·	·	·	·
COc1ccc(-c2nsc3c(N4CCCCC4C)ncnc23)cc1 (stereo unspecified)	81.0*	0.0	77.9*	87.8*	-406.4	68.1*	71.3*	76.2*	76.3*	10.8
CC(=O)N1c2ccccc2N=C(c2ccc(C(F)(F)F)cc2)C1C(=O)NC1CCCC1 (stereo unspecified)	·	1.7	·	·	-102.9	·	·	·	·	·
Cc1cccc(-n2c(C)c(C)c3c(N)ncnc32)c1	-2.6	0.0	-4.6	-9.6	-18.7	·	·	·	·	·
COC(=O)c1[nH]c2cccc(Cl)c2c1NC(=O)CN1CCCCC1C (stereo unspecified)	5.2	-1.5	5.0	-34.1	-47.1	·	·	·	·	·
Cc1cc(C)n(CC(=O)NNC(=O)c2ccc(S(C)(=O)=O)cc2)n1	2.6	0.5	4.4	9.9	9.0	·	·	·	·	·
O=C(c1cccs1)c1coc2ccc(O)cc12	21.1	2.0	28.3	54.3*	24.3	41.0	47.9	76.8*	49.2	31.7
Nc1nnnn1/N=C/c1ccc(O)cc1	88.9*	-1.1	90.3*	95.1*	-39.9	92.6*	93.2*	101.0*	97.5*	85.3*
O=[N+]([O-])c1ccc(-c2cn(-c3ccc(Cl)cc3)cn2)cc1	·	35.1	·	·	6.8	·	·	·	·	·
Cc1ccc(CC(=O)NC2CCSC2=O)cc1 (stereo unspecified)	-4.7	0.6	-12.1	-3.4	20.0	·	·	·	·	·
Nc1nc(N)nc(-c2ccc(Cl)c(Cl)c2)n1	42.5	2.1	59.5*	56.5*	-456.5	41.1	37.9	77.6*	48.8	61.9*
COc1ccc(-c2nsc3c(N4CCCCC4)ncnc23)cc1	91.9*	2.6	95.1*	66.6*	-257.0	0.4	5.2	-0.5	1.9	15.9
COc1ccc2c(c1OC)C(=O)OC2C1c2c(cc3c(c2OC)OCO3)CCN1C (stereo unspecified)	3.5	0.8	1.4	-15.0	-11.5	·	·	·	·	·
CCn1nccc1C(=O)Nc1cc(Cl)cc(Cl)c1	0.9	2.6	19.8	29.8	15.7	·	·	·	·	·
COc1cccc(-c2csc(N3CCN(CC(=O)NNC(=O)c4ccc(Br)cc4)CC3)n2)c1	1.9	0.9	101.4*	-2.7	5.0	-8.3	-4.7	3.4	2.1	-6.2
Cc1ccccc1NC(=O)c1ccccc1NC(=O)c1ccccc1F	·	2.3	·	·	25.0	·	·	·	·	·
